Experiments:
[1] = target: T1, Serotonin 1 (5-HT1) receptor (Rattus norvegicus, UniProt P28564+P30940+P19327+P28565); assay: Binding affinity towards 5-hydroxytryptamine 1 receptor in brain cortical membranes of rat; format: cell membranes
Method in brief: (§1)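 Rat 5HT1 site: cortical membranes from 150-200-g male Wistar rats, preincubated in buffer to remove endogenous 5HT; […] per sample in 1 mL Tris buffer. [3H]-5HT at 2.3-2.6 nM; nonspecific binding with 10^-5 M 5HT. IC50 = 50% inhibition of specific binding, from 10 concentrations spanning 10^-9 to 10^-4 M.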

[2] = organism: Rattus norvegicus; assay: Tested for noncumulative contractile concentration -response curves for serotonin in the rat fundus.; format: functional
Method in brief: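 Isolated rat stomach fundus strips, four per fundus, in 10 mL modified Krebs. Noncumulative serotonin curves, about 2 min contact per concentration, washout every 15-20 min, maximal contraction read. Antagonist or buffer for 1 h, then curve repeated; one antagonist concentration per tissue. KB = [B]/(dose ratio - 1) from ED50 shift, reported as -log KB.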

[3] = organism: Rattus norvegicus; assay: Tested for cumulative contractile concentration -response curves for serotonin in the rat jugular vein.
[4] = target: Serotonin 2 (5-HT2) receptor (Rattus norvegicus, UniProt P30994+P08909+P14842); assay: Binding affinity towards 5-hydroxytryptamine 2 receptor in rat brain cortical membranes; format: cell membranes
Method in brief: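 5HT2 site, [3H]spiperone binding to cortical membranes of 150-200-g male Wistar rats, preincubated to deplete endogenous 5HT; […] per 1 mL Tris buffer. Nonspecific binding defined with 10^-6 M lysergic acid diethylamide. IC50 taken as 50% inhibition of specific binding, 10 concentrations from 10^-9 to 10^-4 M.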

[5] = target: T1, Serotonin 1 (5-HT1) receptor; assay: Tested for its binding affinity towards 5-hydroxytryptamine 1 receptor in rat; method in brief: as §1
[6] = organism: Rattus norvegicus; assay: Tested for cumulative contractile concentration -response curves for serotonin in the rat jugular vein

SMILES	IC50 [1] [nM]	IC50 [4] [nM]	IC50 [5] [nM]	-Log KB [2]	-Log KB [3]	-Log KB [6]
CCc1c(C)n(C(=O)c2ccc(F)cc2)c2ccc(N(C)C)cc12		> 1000	> 1000	<5		
CCc1c(C)n(C(C)C)c2ccc(N(C)C)cc12	> 1000	> 1000		7		7.28
CCc1c(C)[nH]c2ccc(N(C)C)cc12	> 1000	> 1000		7.3	4.93	
CCc1c(C)n(C)c2c(N(C)C)cccc12	> 1000	> 1000		<5.5		
CCc1c(C)[nH]c2ccc(N(C)C)c(Cl)c12	> 1000	> 1000		6.86		
CCc1c(C)n(C)c2ccc(NC(=O)Nc3cccc(C(F)(F)F)c3)cc12	> 1000	> 1000		7.16	5.18	

Further lines, with some results ahead:

IC50 [1] [nM]	IC50 [4] [nM]	IC50 [5] [nM]	SMILES	-Log KB [2]	-Log KB [3]	-Log KB [6]
> 1000	> 1000		CCc1c(C)n(CC)c2ccc(N(C)C)cc12	7.01	6.45	
> 1000	> 1000		CCc1c(C)n(C)c2ccc(N(C)C)cc12	7.32	6.51	
> 1000	> 1000		CCCn1c(C)c(CC)c2cc(N(C)C)ccc21	6.57		
> 1000	> 1000		CCc1c(C)c2cc(N(C)C)ccc2n1C	6.69		6.48
> 1000	> 1000		Cc1c(C)n(C)c2ccc(N(C)C)cc12	6.71		
